Screening data as filed in PubChem BioAssay.
Yeast lifespan up = compounds extending yeast replicative lifespan, primary screen, S. cerevisiae, OD615; S. cerevisiae growth with nicotinamide; deaD strain in restrictive glucose medium; inhibition of the nicotinamide effect, % at 10 µM; 130,000 tested, 0.68% active; AID 775, 2007;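 active means inhibition above a set limit, placed 3 SD over the median of all compounds, cut at about 26% in these data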;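 further: 0% = nicotinamide-treated wells and 100% = cells grown without nicotinamide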
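Material: Modified budding yeast, DeaD strain | Medium: Restrictive glucose medium | Probe or stimulus: 1.5 mM nicotinamide | Dosing: Single dose 10 µM compound, 0.25% DMSO | Times: 48 h at 30 °C | Technique: OD615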
bCat nuc transl = modulators of beta-catenin nuclear translocation, primary screen, imaging, HeLa cells, immunofluorescence, high-content | 190,000 tested, 0.3% active | nuclear translocation activity, % at 5 µM;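 active means nuclear translocation activity above 50% at 5 µM, with a well cell count of 50 or more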;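 further: per-cell ratio of nuclear to cytoplasmic median beta-catenin stain intensity; plate controls were DMSO negative control for no effect and GSK-3 inhibitor IX positive control for full effect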
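assay system = human HeLa cells, endogenous beta-catenin | times = compound treatment 24 h, 37°C, 5% CO2 | detection = Anti-beta-catenin immunofluorescence on PFA-fixed, Triton-permeabilized cells, DAPI nuclei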
Efa HMGR inh = inhibitors of E. faecalis class II HMGR, primary screen, biochemical, Enterococcus faecalis. HMG-CoA reductase (Enterococcus faecalis, mvaE). purified E. faecalis HMGR, NADPH absorbance 340 nm kinetic. inhibition, % at 10 µM. 190,000 tested, 0.41% active. AID 1066, 2008;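 active means inhibition above a set limit, the median over all tested compounds plus 3 SD, cut at about 9.5% in these data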;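 further: enzyme runs in reverse so mevalonate oxidation gives rising NADPH absorbance; 0% = complete reaction with DMSO and 100% = background rate lacking mevalonate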
MT stabilizer = microtubule stabilizers in HeLa cells, primary screen, imaging, high-content imaging. 200,000 tested, 0.83% active. HeLa tubulin immunostaining HCS, 24 h; share of cells brighter than vehicle mean+2SD. % tubulin-high responders, % at 10 µM;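 active means plate Z-score above 3 for both tubulin-high and condensed-nucleus cell shares, with cell loss under 80%, at 10 µM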;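 further: anti alpha tubulin signal scored within the nucleus-defined area of each cell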
RAM network inh = inhibitors of the yeast RAM network, primary screen, dse1pr::URA3 reporter, 5-FOA selection; 190,000 tested, 1.8% active; S. cerevisiae dse1pr::URA3 reporter, 5-FOA growth OD615, 2 d; analog-sensitive cbk1-as2 kinase mutant strain; inhibition, % at 50 µM;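 active means inhibition above a set limit, 3 SD over mean compound inhibition, cut at about 8.4% in these data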;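 further: 0% = DMSO-only wells with no growth and 100% = 10 µM 1-NA-PP1 full growth; inhibition rescues growth on 5-FOA so higher OD means more RAM inhibition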
Yeast growth inh = growth inhibitors of yeast BB579 in restrictive medium, primary screen, yeast lifespan-shortening project, S. cerevisiae. OD615, 48 h. inhibition, % at 10 µM. 140,000 tested, 0.51% active;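 active means inhibition above a set limit, 3 SD over the mean compound inhibition, cut at about 44% in these data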
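System: Saccharomyces cerevisiae DeaD strain BB579, replicative lifespan model yeast | Buffer or medium: Restrictive glucose-based CSMM-D medium | Times: 4 h preincubation and 48 h exposure at 30 °C | Detection: OD615 turbidity measurement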
RAM 5-FOA = 5-FOA growth of efflux-deficient control yeast, dose response, counter-screen for RAM network inhibitor project, S. cerevisiae, OD615; AID 1305, 2008; 1,200 tested, under 10 active; shares compounds with RAM network inh; max inhibition, %; S. cerevisiae efflux-deficient reporter strain, 5-FOA growth OD615, 2 days; call rule not given here;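 further: plate controls were vehicle for no effect and reference inhibitor for full effect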
The depositor's hits bear a star; x = no result shown. Hits are enriched below; roughly 3.5% of the tested compounds scored in any of these assays.

SMILES	Yeast lifespan up	bCat nuc transl	Efa HMGR inh	MT stabilizer	RAM network inh	Yeast growth inh	RAM 5-FOA
N/C(=N\OC(=O)c1cccs1)C1(c2ccc(Cl)cc2Cl)CC1	x	5	x	x	x	x	x
Cc1ccc(-n2ncc3c(=O)[nH]c(SC(C)C)nc32)cc1	-4	-2	1	6	1	6	x
O=C(CCCSc1nc2ccccc2[nH]1)Nc1nnc(-c2ccccc2)o1	-18	0	-10	1	14*	-14	2
CCOC(=O)c1ccc(NC(=O)COC(=O)c2cccc(Oc3ccccc3)c2)cc1	8	x	-2	2	12*	-50	3
O=C(Cn1nc(-c2ccccc2)ccc1=O)Nc1ccc(N2CCN(C(=O)c3cccs3)CC2)cc1	x	1	-7	2	4	x	x
COC(=O)c1ccc(NC(=O)Cn2nc(C)cc2C)cc1	x	-1	2	4	0	x	x
COCc1cc(C)nc(SCC(=O)Oc2ccc(Cl)cc2)c1C#N	x	0	-2	1	3	x	x
COc1ccc(CNC(=O)c2cccc(-c3ccc(C)c4ccccc34)n2)cc1	-1	x	0	27	12*	-41	7
CN(Cc1nc(-c2cnccn2)no1)CC1(c2ccccc2)CC1(C)C (stereo not drawn)	x	0	-3	4	0	x	x
O=C(COc1ccccc1)N1CCN=C1SCc1ccc(F)cc1	x	0	x	x	x	x	x
CC1(C)C(C=C(Cl)Cl)C1C(=O)Nc1ccc([N+](=O)[O-])cc1 (stereo not drawn)	-4	x	3	4	11*	54*	2
N#C/C(=C\c1ccncc1)c1nc2ccccc2[nH]1	x	1	-1	5	3	x	x
O=C(O)/C=C/c1ccc(-n2ccnc2)cc1	x	2	x	x	x	x	x
COc1cc(CC(NC(C)=O)C(=O)NC2CCN(c3c(Cc4ccccc4)c(C)nc4ncnn34)CC2)cc(OC)c1 (stereo not drawn)	10	-2	-5	3	14*	-32	3
COc1cc(S(=O)(=O)NCc2ccccn2)c(OC)cc1Cl	x	-4	-6	5	0	-17	x
N=c1n(Cc2ccccc2)c2ccccc2n1CC(O)COc1ccc(Cl)cc1Cl (stereo not drawn)	x	28	-4	22	-2	x	x
C(=N\N(c1ccccc1)c1ccccc1)/c1ccc2c(c1)OCO2	-16	x	-1	3	14*	-41	7
COc1ccnc(N2CCN(c3ccc(Cl)cc3)CC2)c1C#N	-11	2	2	2	14*	-14	4
O=C(/C=C/c1ccccc1)N1CCN(c2cccc(Cl)n2)CC1	-6	x	-6	2	12*	-36	4
COc1ccc(-n2nnc3c(SCC(=O)OCc4ccccc4)ncnc32)cc1	-3	-2	-5	4	14*	-31	3
COC(=O)C1CCN(CC(=O)Nc2ccc(OC)c(Cl)c2)CC1	x	1	-3	2	1	x	x
CCOC(=O)c1cc(C#N)c(Oc2ccccc2)nc1-c1ccccc1	-2	-3	-2	1	12*	-6	6
CCN=C1S/C(=C\c2cc(OCC)c(O)cc2Br)C(=O)N1CC	2	x	-7	2	12*	-43	3
Cc1ccc2cc(C)c3nnc(SCC(=O)c4cccs4)n3c2c1C	-5	-1	0	2	2	-61	x
Cc1nc2ccccc2c2c1C(=O)N(C(C)C)C2=O	-10	-1	6	5	1	-61	x
O=C(Cn1nnc2ccccc21)OCC(=O)c1ccc(F)cc1	x	-2	x	x	x	x	x
CCOCCCNC(=S)N1CCCN(c2nc3cc(C)c(C)cc3cc2C#N)CC1	x	1	-2	5	17*	x	2
Cc1nc(CNC(=O)c2cc(COc3c(F)cccc3F)on2)cs1	x	0	x	x	x	x	x
CCc1cc2cc(C)cc(C)c2[nH]c1=S	x	-2	5	4	5	x	x
